Laboratory results reported in publication PMC9418647 (European Journal of Drug Metabolism and Pharmacokinetics, 2022).
Values belong to the compound of their own block, whether it stands above or below them.

How the values were obtained:
[1] = cited from earlier work
OATP1B1 = biological target: T1, OATP1B1 (Homo sapiens, UniProt Q9Y6L6); test: Uptake assay for OATP1B1 inhibition in HEK-OATP1B1 cells; assay type: in vitro ADME
T1 sequence (Q9Y6L6 1-691): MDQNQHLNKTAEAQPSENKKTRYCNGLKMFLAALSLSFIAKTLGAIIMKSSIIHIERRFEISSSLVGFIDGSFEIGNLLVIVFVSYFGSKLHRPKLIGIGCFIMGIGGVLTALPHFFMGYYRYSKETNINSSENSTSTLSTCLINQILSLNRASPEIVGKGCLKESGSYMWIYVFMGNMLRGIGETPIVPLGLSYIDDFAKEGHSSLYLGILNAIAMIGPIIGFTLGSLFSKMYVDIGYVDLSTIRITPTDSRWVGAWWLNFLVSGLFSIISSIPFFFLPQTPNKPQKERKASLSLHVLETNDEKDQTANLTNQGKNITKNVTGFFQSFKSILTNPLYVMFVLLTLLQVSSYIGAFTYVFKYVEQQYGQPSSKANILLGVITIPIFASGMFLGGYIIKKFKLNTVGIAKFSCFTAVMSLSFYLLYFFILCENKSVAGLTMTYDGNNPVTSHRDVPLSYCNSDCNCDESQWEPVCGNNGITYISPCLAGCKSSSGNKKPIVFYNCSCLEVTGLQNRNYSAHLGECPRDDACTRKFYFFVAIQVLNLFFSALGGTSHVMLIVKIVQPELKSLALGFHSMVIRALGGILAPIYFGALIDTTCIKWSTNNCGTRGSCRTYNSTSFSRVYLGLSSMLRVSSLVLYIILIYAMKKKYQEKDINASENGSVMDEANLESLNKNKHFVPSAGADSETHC
Procedure, shortened: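 OATP1B1 uptake measured across a test-compound concentration range. IC50 reported as greater than the top concentration if inhibition stayed below 50%, and that concentration was then used in the calculation. AUC ratio estimated by the basic static model, assuming substrate clearance runs solely via the transporter.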

[2] = finerenone 20 mg; cited from earlier work
OATP1B3 = biological target: T2, OATP1B3 (Homo sapiens, UniProt Q9NPD5); test: Uptake assay for OATP1B3 inhibition in HEK-OATP1B3 cells; assay type: in vitro ADME
T2 sequence (Q9NPD5 1-702): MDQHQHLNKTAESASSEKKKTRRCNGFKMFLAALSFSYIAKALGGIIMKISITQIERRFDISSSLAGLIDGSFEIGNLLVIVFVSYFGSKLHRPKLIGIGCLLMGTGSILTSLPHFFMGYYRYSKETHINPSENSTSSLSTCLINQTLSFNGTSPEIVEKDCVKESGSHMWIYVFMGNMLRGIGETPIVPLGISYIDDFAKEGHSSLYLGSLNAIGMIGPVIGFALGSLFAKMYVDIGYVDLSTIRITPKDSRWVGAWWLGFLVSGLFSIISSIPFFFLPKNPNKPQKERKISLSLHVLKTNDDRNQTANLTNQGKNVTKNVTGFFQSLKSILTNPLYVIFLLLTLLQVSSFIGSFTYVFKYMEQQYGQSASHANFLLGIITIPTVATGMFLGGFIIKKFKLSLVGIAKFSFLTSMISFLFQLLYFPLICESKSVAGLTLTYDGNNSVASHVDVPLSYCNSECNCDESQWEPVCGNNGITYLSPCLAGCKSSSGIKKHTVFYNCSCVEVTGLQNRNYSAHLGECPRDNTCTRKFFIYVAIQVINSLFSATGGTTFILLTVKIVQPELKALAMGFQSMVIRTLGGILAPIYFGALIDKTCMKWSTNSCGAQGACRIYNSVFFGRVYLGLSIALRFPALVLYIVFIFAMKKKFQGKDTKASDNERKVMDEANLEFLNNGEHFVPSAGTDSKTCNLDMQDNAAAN
Procedure, shortened: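 Transporter-mediated transport measured across a test-compound concentration range. Where inhibition stayed below 50% at the top concentration, IC50 was reported as greater than the highest tested concentration.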

[3] = Clinical study: safety and tolerability; assay type: in vivo, human
Procedure, shortened: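 Healthy men given finerenone 40 mg once daily for 10 days, with rosuvastatin. Supine BP, HR and 12-lead ECG recorded after 15 min rest, pre-dose and up to 24 h post-dose. Haematology and chemistry including serum electrolytes taken pre-dose and at 24 and 48 h, except after separated dosing. Adverse events elicited with non-leading questions through follow-up.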

[4] = cited from earlier work; remark: listed apart in the source

IC50 (OATP1B1): 3.2 µM
predicted AUC ratio (AUCR), inhibition of OATP1B1 (OATP1B1; basic model R = 1 + [I]inlet,max,u (or Cmax,u)/IC50): 1.182
IC50 (OATP1B3): > 10 µM
SMILES: CCOc1ncc(C)c2c1[C@H](c1ccc(C#N)cc1OC)C(C(N)=O)=C(C)N2 [Finerenone, finerenone]
absolute bioavailability [1]: 43.5%
administered dose excreted in feces [1]: approximately 20%
administered dose excreted in urine [1]: About 80%
dose excreted unchanged in feces [1]: < 0.2%
dose excreted unchanged in urine [1]: < 1%
share of metabolic clearance by CYP3A4 ([1]; remainder attributable to CYP2C8): about 90%
effect on repaglinide (CYP2C8 and OATP substrate) [2]: no effect
changes in potassium levels ([3]; finerenone 40 mg): no relevant changes in potassium levels
serious or severe adverse events ([3]; finerenone 40 mg alone or with rosuvastatin): no serious or severe AEs
tolerability ([3]; repeated doses of finerenone 40 mg once daily, healthy male volunteers): well tolerated

SMILES: CC(C)c1nc(N(C)S(C)(=O)=O)nc(-c2ccc(F)cc2)c1/C=C/[C@@H](O)C[C@@H](O)CC(=O)O [Rosuvastatin, rosuvastatin]
Tmax (expected) [4]: approximately 5 h

SMILES: CC1=NN(c2ccc(C)c(C)c2)C(=O)/C1=N\Nc1cccc(-c2cccc(C(=O)O)c2)c1O [eltrombopag]
rosuvastatin AUC ratio [4]: 1.55
rosuvastatin Cmax ratio [4]: 2.03

SMILES: Cc1ccc(C)c(OCCCC(C)(C)C(=O)O)c1 [gemfibrozil]
increase of rosuvastatin AUC [4]: 1.88 fold
increase of rosuvastatin Cmax [4]: 2.21 fold

SMILES: CO[C@H]1/C=C/O[C@@]2(C)Oc3c(C)c(O)c4c(O)c(c(/C=N/N5CCN(C)CC5)c(O)c4c3C2=O)NC(=O)/C(C)=C\C=C\[C@H](C)[C@H](O)[C@@H](C)[C@@H](O)[C@@H](C)[C@H](OC(C)=O)[C@@H]1C [rifampicin]
CP-I AUC ratio [4]: 4.0
CP-III AUC ratio [4]: 3.3
rosuvastatin AUC ratio [4]: 5.0
